Assay results: ChEMBL document CHEMBL4368872, “Synthesis and anticonvulsant activity of phenoxyacetyl derivatives of amines, including aminoalkanols and amino acids” (Medchemcomm, 2018)
Activity calls are given as the source filed them. No cut-off for these calls is given here.

Experiments:
Mus musculus [1] = assay: Anticonvulsant activity in CF-1 mouse model of maximal electroshock-induced seizure assessed as suppression of tonic hind limb extension at 30 mg/kg, ip measured at 0.5 hrs post dose; format: functional, organism-based
Procedure, shortened: (§1)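 Mice dosed i.p. and given maximal electroshock at 50 mA. Read-out is protection, reported as number protected / number tested at 0.25, 0.5, 1 and 4 h after dosing.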

Rattus norvegicus [2] = assay: Anticonvulsant activity in Sprague-Dawley rat model of maximal electroshock-induced seizure assessed as suppression of tonic hind limb extension at 30 mg/kg, po measured at 2 hrs post dose; format: functional, organism-based
Procedure, shortened: (§2)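 Rats given 30 mg/kg p.o. and tested by maximal electroshock at 150 mA. Scored as number protected / number tested (4 per group) at 0.25, 0.5, 1, 2 and 4 h after dosing.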

[3] = Neurotoxicity in CF-1 mouse at 30 mg/kg, ip measured after 0.5 hrs by rotarod test; format: toxicity, organism-based; conditions: in vivo
Procedure, shortened: (§3)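 Mice dosed i.p. were placed on a 1 in. knurled rod turning at 6 rpm. Toxicity was scored as failure to keep balance for at least 1 min, i.e. falling off three or more times. Results are reported as animals showing toxicity / animals tested at each time point.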

Mus musculus [4] = assay: Anticonvulsant activity in CF-1 mouse model of subcutaneous pentylenetetrazole-induced seizure assessed as reduction in convulsions at 300 mg/kg, ip measured at 4 hrs post dose; format: functional, organism-based
Procedure, shortened: (§4)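 Mice dosed i.p., then given pentylenetetrazole 85 mg/kg in 0.9% NaCl s.c. into the posterior midline of the neck. Seizures watched for at least 30 min. Scored as protected / tested at 0.5 and 4 h.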

Mus musculus [5] = assay: Anticonvulsant activity in CF-1 mouse model of subcutaneous pentylenetetrazole-induced seizure assessed as reduction in convulsions at 30 mg/kg, ip measured at 4 hrs post dose; format: functional, organism-based; procedure, shortened: as §4
Mus musculus [6] = assay: Anticonvulsant activity in CF-1 mouse model of maximal electroshock-induced seizure assessed as suppression of tonic hind limb extension at 100 mg/kg, ip measured at 4 hrs post dose; format: functional, organism-based; procedure, shortened: as §1
[7] = Neurotoxicity in Sprague-Dawley rat at 30 mg/kg, po measured after 1 hr by rotarod test; format: toxicity, organism-based; conditions: in vivo
Procedure, shortened: (§5)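 Rat neurotoxicity after i.p. or p.o. dosing was scored as animals impaired / animals tested at each time point. For p.o. dosing, TD50 was obtained by probit analysis.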

Mus musculus [8] = assay: Anticonvulsant activity in CF-1 mouse model of subcutaneous pentylenetetrazole-induced seizure assessed as reduction in convulsions at 30 mg/kg, ip measured at 0.5 hrs post dose; format: functional, organism-based; procedure, shortened: as §4
[9] = Neurotoxicity in CF-1 mouse at 100 mg/kg, ip measured after 4 hrs by rotarod test; format: toxicity, organism-based; conditions: in vivo; procedure, shortened: as §3
Mus musculus [10] = assay: Anticonvulsant activity in CF-1 mouse model of maximal electroshock-induced seizure assessed as suppression of tonic hind limb extension at 30 mg/kg, ip measured at 4 hrs post dose; format: functional, organism-based; procedure, shortened: as §1
Mus musculus [11] = assay: Anticonvulsant activity in CF-1 mouse model of maximal electroshock-induced seizure assessed as suppression of tonic hind limb extension at 300 mg/kg, ip measured at 4 hrs post dose; format: functional, organism-based; procedure, shortened: as §1
[12] = Neurotoxicity in CF-1 mouse at 30 mg/kg, ip measured after 4 hrs by rotarod test; format: toxicity, organism-based; conditions: in vivo; procedure, shortened: as §3
Mus musculus [13] = assay: Anticonvulsant activity in CF-1 mouse model of subcutaneous pentylenetetrazole-induced seizure assessed as reduction in convulsions at 100 mg/kg, ip measured at 4 hrs post dose; format: functional, organism-based; procedure, shortened: as §4
Mus musculus [14] = assay: Anticonvulsant activity in CF-1 mouse model of maximal electroshock-induced seizure assessed as suppression of tonic hind limb extension at 300 mg/kg, ip measured at 0.5 hrs post dose; format: functional, organism-based; procedure, shortened: as §1
[15] = Neurotoxicity in Sprague-Dawley rat at 30 mg/kg, po measured after 2 hrs by rotarod test; format: toxicity, organism-based; conditions: in vivo; procedure, shortened: as §5
[16] = Neurotoxicity in Sprague-Dawley rat at 30 mg/kg, po measured after 0.25 hrs by rotarod test; format: toxicity, organism-based; conditions: in vivo; procedure, shortened: as §5
[17] = Neurotoxicity in Sprague-Dawley rat at 30 mg/kg, po measured after 4 hrs by rotarod test; format: toxicity, organism-based; conditions: in vivo; procedure, shortened: as §5
[18] = Neurotoxicity in Sprague-Dawley rat at 30 mg/kg, po measured after 0.5 hrs by rotarod test; format: toxicity, organism-based; conditions: in vivo; procedure, shortened: as §5
Mus musculus [19] = assay: Anticonvulsant activity in CF-1 mouse model of subcutaneous pentylenetetrazole-induced seizure assessed as reduction in convulsions at 300 mg/kg, ip measured at 0.5 hrs post dose; format: functional, organism-based; procedure, shortened: as §4
Rattus norvegicus [20] = assay: Anticonvulsant activity in Sprague-Dawley rat model of maximal electroshock-induced seizure assessed as suppression of tonic hind limb extension at 30 mg/kg, po measured at 4 hrs post dose; format: functional, organism-based; procedure, shortened: as §2
Rattus norvegicus [21] = assay: Anticonvulsant activity in Sprague-Dawley rat model of maximal electroshock-induced seizure assessed as suppression of tonic hind limb extension at 30 mg/kg, po measured at 1 hr post dose; format: functional, organism-based; procedure, shortened: as §2
Mus musculus [22] = assay: Anticonvulsant activity in CF-1 mouse model of subcutaneous pentylenetetrazole-induced seizure assessed as reduction in convulsions at 100 mg/kg, ip measured at 0.5 hrs post dose; format: functional, organism-based; procedure, shortened: as §4
[23] = Neurotoxicity in CF-1 mouse at 300 mg/kg, ip measured after 0.5 hrs by rotarod test; format: toxicity, organism-based; conditions: in vivo; procedure, shortened: as §3
[24] = Neurotoxicity in CF-1 mouse at 300 mg/kg, ip measured after 4 hrs by rotarod test; format: toxicity, organism-based; conditions: in vivo; procedure, shortened: as §3
Salmonella typhimurium [25] = assay: Antimutagenic activity against Salmonella typhimurium TA1535 assessed as inhibition of NaN3-induced mutation at 50 ug/plate preincubated for 30 mins followed by top agar addition and measured after 48 hrs in presence of liver S9 fraction by Ames test relative to control; format: organism-based; conditions: salmonella enterica subsp. enterica serovar typhimurium, s9, 48 h
Mus musculus [26] = assay: Anticonvulsant activity in CF-1 mouse model of maximal electroshock-induced seizure assessed as suppression of tonic hind limb extension at 100 mg/kg, ip measured at 0.5 hrs post dose; format: functional, organism-based; procedure, shortened: as §1
Salmonella typhimurium [27] = assay: Antimutagenic activity against Salmonella typhimurium TA1535 assessed as inhibition of NaN3-induced mutation at 500 ug/plate preincubated for 30 mins followed by top agar addition and measured after 48 hrs in presence of liver S9 fraction by Ames test relative to control; format: organism-based; conditions: salmonella enterica subsp. enterica serovar typhimurium, s9, 48 h
Salmonella typhimurium [28] = assay: Antimutagenic activity against Salmonella typhimurium TA100 assessed as inhibition of NaN3-induced mutation at 250 ug/plate preincubated for 30 mins followed by top agar addition and measured after 48 hrs in presence of liver S9 fraction by Ames test relative to control; format: organism-based; conditions: salmonella enterica subsp. enterica serovar typhimurium, s9, 48 h
Salmonella typhimurium [29] = assay: Antimutagenic activity against Salmonella typhimurium TA1535 assessed as inhibition of NaN3-induced mutation at 100 ug/plate preincubated for 30 mins followed by top agar addition and measured after 48 hrs in presence of liver S9 fraction by Ames test relative to control; format: organism-based; conditions: salmonella enterica subsp. enterica serovar typhimurium, s9, 48 h
[30] = Mutagenicity in Salmonella typhimurium TA1535 assessed as mutagenicity index at 50 to 500 ug/plate preincubated for 30 mins followed by top agar addition and measured after 48 hrs in absence of liver S9 fraction by Ames test; format: toxicity; conditions: salmonella enterica subsp. enterica serovar typhimurium, s9, 48 h
Procedure, shortened: (§6)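 Ames plate incorporation in S. typhimurium TA100 or TA1535, with or without S9. Overnight culture, compound in DMSO (50–500 µg per plate) and buffer or S9 mix preincubated 30 min at 37 °C, then top agar on glucose minimal agar. Incubated 48 h at 37 °C, revertants counted in triplicate. Vehicle negative control; NaN3 (−S9) and 2AA (+S9) positive controls. MI = revertants with compound / negative-control revertants; MI ≥ 2 with dose-response counts as positive.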

[31] = Mutagenicity in Salmonella typhimurium TA100 assessed as mutagenicity index at 50 to 500 ug/plate preincubated for 30 mins followed by top agar addition and measured after 48 hrs in presence of liver S9 fraction by Ames test; format: toxicity, subcellular; conditions: salmonella enterica subsp. enterica serovar typhimurium, s9, 48 h; procedure, shortened: as §6
Salmonella typhimurium [32] = assay: Antimutagenic activity against Salmonella typhimurium TA100 assessed as inhibition of NaN3-induced mutation at 500 ug/plate preincubated for 30 mins followed by top agar addition and measured after 48 hrs in presence of liver S9 fraction by Ames test relative to control; format: organism-based; conditions: salmonella enterica subsp. enterica serovar typhimurium, s9, 48 h
Salmonella typhimurium [33] = assay: Antimutagenic activity against Salmonella typhimurium TA1535 assessed as inhibition of NaN3-induced mutation at 250 ug/plate preincubated for 30 mins followed by top agar addition and measured after 48 hrs in presence of liver S9 fraction by Ames test relative to control; format: organism-based; conditions: salmonella enterica subsp. enterica serovar typhimurium, s9, 48 h
[34] = Mutagenicity in Salmonella typhimurium TA1535 assessed as mutagenicity index at 50 to 500 ug/plate preincubated for 30 mins followed by top agar addition and measured after 48 hrs in presence of liver S9 fraction by Ames test; format: toxicity, subcellular; conditions: salmonella enterica subsp. enterica serovar typhimurium, s9, 48 h; procedure, shortened: as §6
Salmonella typhimurium [35] = assay: Antimutagenic activity against Salmonella typhimurium TA100 assessed as inhibition of NaN3-induced mutation at 100 ug/plate preincubated for 30 mins followed by top agar addition and measured after 48 hrs in presence of liver S9 fraction by Ames test relative to control; format: organism-based; conditions: salmonella enterica subsp. enterica serovar typhimurium, s9, 48 h
Salmonella typhimurium [36] = assay: Antimutagenic activity against Salmonella typhimurium TA100 assessed as inhibition of NaN3-induced mutation at 50 ug/plate preincubated for 30 mins followed by top agar addition and measured after 48 hrs in presence of liver S9 fraction by Ames test relative to control; format: organism-based; conditions: salmonella enterica subsp. enterica serovar typhimurium, s9, 48 h
[37] = Mutagenicity in Salmonella typhimurium TA100 assessed as mutagenicity index at 50 to 500 ug/plate preincubated for 30 mins followed by top agar addition and measured after 48 hrs in absence of liver S9 fraction by Ames test; format: toxicity; conditions: salmonella enterica subsp. enterica serovar typhimurium, s9, 48 h; procedure, shortened: as §6

Row | SMILES | Activity (Mus musculus [1]) | Activity [3] | Activity (Mus musculus [4]) | Activity (Mus musculus [5]) | Activity (Mus musculus [6]) | Activity (Mus musculus [8]) | Activity [9] | Activity (Mus musculus [10]) | Activity (Mus musculus [11]) | Activity [12] | Activity (Mus musculus [13]) | Activity (Mus musculus [14]) | Activity (Mus musculus [19]) | Activity (Mus musculus [22]) | Activity [23] | Activity [24] | also measured
1 | CNC(=O)C(C)NC(=O)COc1c(C)cccc1C (stereo not drawn) | inactive | Non-Toxic | inactive | inactive | inactive | inactive | Non-Toxic | inactive | inactive | Non-Toxic | inactive | Active | inactive | inactive | Toxic | Non-Toxic | Activity (Rattus norvegicus [2]): inactive; Activity [7]: Non-Toxic; Activity [15]: Non-Toxic; Activity [16]: Non-Toxic; Activity [17]: Non-Toxic; Activity [18]: Non-Toxic; Activity (Rattus norvegicus [20]): inactive; Activity (Rattus norvegicus [21]): inactive
2 | Cc1cccc(C)c1OCC(=O)NCC(O)c1ccccc1 (stereo not drawn) | inactive | Non-Toxic | inactive | inactive | inactive | inactive | Non-Toxic | inactive | inactive | Non-Toxic | inactive | inactive | inactive | inactive | Non-Toxic | Non-Toxic | inhibition (INH) (Salmonella typhimurium [25]): 58%; Activity (Mus musculus [26]): inactive; inhibition (INH) (Salmonella typhimurium [27]): 13%; inhibition (INH) (Salmonella typhimurium [28]): 51%; inhibition (INH) (Salmonella typhimurium [29]): 45%; Activity index [30]: 0.7 to 1.7; Activity index [31]: 0.7 to 1.7; inhibition (INH) (Salmonella typhimurium [32]): 41%; inhibition (INH) (Salmonella typhimurium [33]): 35%; Activity index [34]: 0.7 to 1.7; inhibition (INH) (Salmonella typhimurium [35]): 45%; inhibition (INH) (Salmonella typhimurium [36]): 17%; Activity index [37]: 0.7 to 1.7
